Assay results: ChEMBL document CHEMBL4732116, “Discovery of novel CA-4 analogs as dual inhibitors of tubulin polymerization and PD-1/PD-L1 interaction for cancer treatment” (Eur J Med Chem, 2021)
Calls of active or inactive are those of the source. The calls are words filed in the database; no cut-off is given here.

Key:
[1] = test system: NCM460; test: Cytotoxicity against human NCM460 cells assessed as reduction in cell viability measured after 48 hrs by CCK8 assay; format: cell-based; settings: NCM460, 48 h
Summary of the method: (§1)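 Cells pre-incubated 24 h at 37 °C, 5% CO2, then exposed to compounds over a concentration range in medium with 0.1% DMSO for a further 48 h at 37 °C. CCK-8 read-out as absorbance at 450 nm. IC50 taken from dose-response curves. Three independent experiments.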

[2] = test system: HeLa; test: Antiproliferative activity against human HeLa cells assessed as reduction in cell viability measured after 48 hrs by CCK8 assay; format: functional, cell-based; summary of the method: as §1
[3] = Antiproliferative activity against human A549/PTX cells assessed as reduction in cell viability measured after 48 hrs by CCK8 assay; format: functional, cell-based; settings: A549/Taxol; summary of the method: as §1
[4] = biological target: Programmed cell death protein 1/Programmed cell death 1 ligand 1 (Homo sapiens, UniProt Q9NZQ7); test: Inhibition of PD1/PDL1 (unknown origin) protein-protein interaction measured after 15 mins by HTRF assay; format: protein-complex assay
Programmed cell death protein 1/Programmed cell death 1 ligand 1, sequence (Q15116 whole entry): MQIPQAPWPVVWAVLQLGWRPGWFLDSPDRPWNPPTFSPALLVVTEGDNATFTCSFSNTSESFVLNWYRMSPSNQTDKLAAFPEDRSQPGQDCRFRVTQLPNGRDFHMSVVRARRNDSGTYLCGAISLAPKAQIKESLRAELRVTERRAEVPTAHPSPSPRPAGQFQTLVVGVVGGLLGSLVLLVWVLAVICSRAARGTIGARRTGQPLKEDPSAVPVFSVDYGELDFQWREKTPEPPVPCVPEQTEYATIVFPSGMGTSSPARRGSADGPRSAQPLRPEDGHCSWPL
Programmed cell death protein 1/Programmed cell death 1 ligand 1, sequence (Q9NZQ7 whole entry): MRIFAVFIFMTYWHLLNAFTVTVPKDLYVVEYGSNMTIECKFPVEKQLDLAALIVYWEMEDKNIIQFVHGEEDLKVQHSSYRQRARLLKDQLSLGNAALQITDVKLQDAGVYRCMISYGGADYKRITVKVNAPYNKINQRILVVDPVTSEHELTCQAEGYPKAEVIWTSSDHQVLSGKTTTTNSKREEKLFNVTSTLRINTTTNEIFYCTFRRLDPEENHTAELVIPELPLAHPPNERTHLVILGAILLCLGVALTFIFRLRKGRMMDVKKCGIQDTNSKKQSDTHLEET

[5] = test system: B16-F10; test: Antiproliferative activity against mouse B16-F10 cells assessed as reduction in cell viability measured after 48 hrs by CCK8 assay; format: functional, cell-based; settings: B16-F10, 48 h; summary of the method: as §1
[6] = test system: MC-38; test: Antiproliferative activity against mouse MC38 cells assessed as reduction in cell viability measured after 48 hrs by CCK8 assay; format: functional, cell-based; settings: MC-38, 48 h; summary of the method: as §1
[7] = test system: HepG2; test: Antiproliferative activity against human HepG2 cells assessed as reduction in cell viability measured after 48 hrs by CCK8 assay; format: functional, cell-based; settings: HepG2, 48 h; summary of the method: as §1
[8] = test system: HEK293; test: Cytotoxicity against HEK293 cells assessed as reduction in cell viability measured after 48 hrs by CCK8 assay; format: cell-based; settings: Homo sapiens, HEK293, 48 h; summary of the method: as §1
[9] = (§2) Inhibition of pig brain tubulin polymerization by spectrophotometric method; format: tissue-based, Sus scrofa
Summary of the method: (§3)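 Pig brain tubulin (three assembly/disassembly cycles, phosphocellulose P11 purification) mixed with compound at various concentrations in PEM buffer (100 mM PIPES, 1 mM MgCl2, 1 mM EGTA) with 1 mM GTP, 5% glycerol; polymerization read at 340 nm, 37 °C; plateau absorbance used.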

[10] = organism: Sus scrofa; test: as §2; format: tissue-based; summary of the method: as §3
[11] = biological target: Tubulin (Homo sapiens) (UniProt P68371+Q9H4B7+P0DPH7+P68366+Q13509+Q71U36+P04350+Q3ZCM7+P07437+P68363+Q9BQE3+Q6PEY2+Q13885+Q9BVA1+Q9BUF5); test: Disruption of microtubule network in human HepG2 cells at 5 uM measured after 24 hrs by immunofluorescence assay; format: cell-based
Summary of the method: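 HepG2 cells on glass coverslips, treated 24 h after plating for 24 h (vehicle 0.1% DMSO). Fixed 15 min in 4% formaldehyde, permeabilized 5 min in 0.2% Triton X-100, blocked 30 min in 5% BSA. Immunostained with anti-tubulin antibody, then imaged by confocal laser scanning.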

IC50 [2]	IC50 [5]	IC50 [7]	IC50 [9]	inhibition [11]	SMILES	IC50 [1]	IC50 [3]	IC50 [4]	IC50 [6]	IC50 [8]	inhibition [10]
> 10 µM	> 10 µM	6.5 µM	–	–	COc1ccc(/C=C\c2cc(OC)c(OC)c(OC)c2)cc1OCc1ccc(CNC(C)(C)C(=O)O)cc1	> 50 µM	> 20 µM	> 100 µM	> 10 µM	> 50 µM	–
> 10 µM	5.4 µM	> 10 µM	–	–	COc1ccc(/C=C\c2cc(OC)c(OC)c(OC)c2)cc1OCc1ccc(CN[C@H](C(=O)O)[C@@H](C)O)cc1	> 50 µM	> 20 µM	50.7 µM	> 10 µM	> 50 µM	–
7.6 µM	6.6 µM	2.4 µM	–	–	COc1ccc(/C=C\c2cc(OC)c(OC)c(OC)c2)cc1OCc1ccc(CO)cc1	> 50 µM	12 µM	> 100 µM	5.7 µM	37 µM	–
4.4 µM	6.6 µM	5.9 µM	–	–	COc1ccc(/C=C\c2cc(OC)c(OC)c(OC)c2)cc1OCc1ccc(CNCCO)cc1	39 µM	0.8 µM	90.5 µM	1.2 µM	> 50 µM	–
9.4 µM	> 10 µM	4.4 µM	–	–	COc1ccc(/C=C\c2cc(OC)c(OC)c(OC)c2)cc1OCc1ccc(CNCCN(C)C)cc1	35 µM	1.6 µM	> 100 µM	1.4 µM	39 µM	–
12.8 µM	> 10 µM	2.3 µM	> 200 µM	–	COc1ccc(/C=C\c2cc(OC)c(OC)c(OC)c2)cc1OCc1ccc(CN2CC[C@@H](C(=O)O)C2)cc1	> 50 µM	> 20 µM	> 100 µM	6.3 µM	27 µM	–
> 10 µM	> 10 µM	> 10 µM	–	–	COc1ccc(/C=C\c2cc(OC)c(OC)c(OC)c2)cc1OCc1ccc(CN2CCCC[C@@H]2C(=O)O)cc1	> 50 µM	> 20 µM	> 100 µM	> 10 µM	42 µM	–
10.5 µM	> 10 µM	6.6 µM	–	–	COc1ccc(/C=C\c2cc(OC)c(OC)c(OC)c2)cc1OCc1ccc(CN2CC[C@H](O)C2)cc1	51 µM	5.9 µM	90 µM	7.2 µM	> 50 µM	–
6.4 µM	2.5 µM	6.1 µM	60.7 µM	–	COc1ccc(/C=C\c2cc(OC)c(OC)c(OC)c2)cc1OCc1ccc(CNCCNC(C)=O)cc1	54 µM	1.1 µM	44.8 µM	1.8 µM	> 50 µM	–
2 µM	4.7 µM	1.1 µM	202 µM	–	COc1ccc(/C=C\c2cc(OC)c(OC)c(OC)c2)cc1OCc1ccc(CN2CCCCC2C(=O)NCCNC(=O)OC(C)(C)C)cc1 (configuration not stated)	28 µM	15 µM	> 100 µM	1.9 µM	48 µM	–
9.2 µM	> 10 µM	5.3 µM	–	–	COc1ccc(/C=C\c2cc(OC)c(OC)c(OC)c2)cc1OCc1ccc(CN2C[C@H](O)[C@@H](F)C2)cc1	38 µM	19.2 µM	52 µM	> 10 µM	29 µM	–
–	–	–	–	–	CC(=O)O[C@H]1C(=O)[C@@]2(C)[C@H]([C@H](OC(=O)c3ccccc3)[C@]3(O)C[C@H](OC(=O)[C@H](O)[C@@H](NC(=O)c4ccccc4)c4ccccc4)C(C)=C1C3(C)C)[C@]1(OC(C)=O)CO[C@@H]1C[C@@H]2O	–	–	–	–	–	inactive
6.5 µM	> 10 µM	> 10 µM	–	–	COc1ccc(/C=C\c2cc(OC)c(OC)c(OC)c2)cc1OCc1ccc(CN2CC(C(=O)O)C2)cc1	> 50 µM	> 20 µM	42 µM	> 10 µM	> 50 µM	–
7.3 µM	4.6 µM	4.8 µM	–	–	COc1ccc(/C=C\c2cc(OC)c(OC)c(OC)c2)cc1OCc1ccc(CN2CCCCC2C(=O)NCCN)cc1 (configuration not stated)	> 50 µM	2.7 µM	65.7 µM	> 10 µM	> 50 µM	–
> 10 µM	7 µM	6.4 µM	–	–	COc1ccc(/C=C\c2cc(OC)c(OC)c(OC)c2)cc1OCc1ccc(CN2CC[C@H](C(=O)O)C2)cc1	> 50 µM	12 µM	38.6 µM	> 10 µM	> 50 µM	–
14.2 µM	> 10 µM	3.1 µM	–	–	COc1ccc(/C=C\c2cc(OC)c(OC)c(OC)c2)cc1OCc1ccc(CN2CCCCC2C(=O)O)cc1 (configuration not stated)	> 50 µM	10.2 µM	> 100 µM	5.4 µM	> 50 µM	–
> 10 µM	> 10 µM	> 10 µM	–	–	COc1ccc(/C=C\c2cc(OC)c(OC)c(OC)c2)cc1OCc1ccc(CN2C[C@H](O)C[C@@H]2C(=O)O)cc1	> 50 µM	> 20 µM	> 100 µM	> 10 µM	> 50 µM	–
–	–	–	–	Active	COc1ccc(/C=C\c2cc(OC)c(OC)c(OC)c2)cc1OCc1ccc(C=O)cc1	–	–	–	–	–	–
> 10 µM	> 10 µM	> 10 µM	> 200 µM	–	COc1ccc(/C=C\c2cc(OC)c(OC)c(OC)c2)cc1OCc1ccc(CN2CCCC[C@H]2C(=O)O)cc1	> 50 µM	> 20 µM	> 100 µM	> 10 µM	> 50 µM	–
> 10 µM	> 10 µM	6.2 µM	–	–	COc1ccc(/C=C\c2cc(OC)c(OC)c(OC)c2)cc1OCc1ccc(CN2CC[C@@H](O)C2)cc1	53 µM	8.9 µM	> 100 µM	6.9 µM	> 50 µM	–
> 10 µM	> 10 µM	> 10 µM	–	–	COc1ccc(/C=C\c2cc(OC)c(OC)c(OC)c2)cc1OCc1ccc(CN[C@H](C(=O)O)[C@H](C)O)cc1	> 50 µM	> 20 µM	58.6 µM	> 10 µM	> 50 µM	–

SMILES	IC50 [2]	IC50 [5]	IC50 [7]	IC50 [9]	inhibition [11]	IC50 [1]	IC50 [3]	IC50 [4]	IC50 [6]	IC50 [8]	inhibition [10]
COc1ccc(/C=C\c2cc(OC)c(OC)c(OC)c2)cc1O [COMBRETASTATIN A4]	0.06 µM	0.05 µM	0.59 µM	4.31 µM	–	12 µM	0.62 µM	> 100 µM	0.08 µM	11 µM	–
